Bioassay records: PubChem BioAssay, several laboratories
GPR7 antagonist: blocks human GPR7 receptor signaling. hit rate 1.1% among 290,000. inhibition, % at 4.4 µM. AID 1861. GPR7-expressing cells, fluorescence antagonist assay; in the data active means inhibition above about 16%, passing the limit was not always enough;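 further: cells stimulated with the agonist NPW; 0% = agonist with vehicle and 100% = vehicle without agonist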
Target sequence (P48145 whole entry, looked up): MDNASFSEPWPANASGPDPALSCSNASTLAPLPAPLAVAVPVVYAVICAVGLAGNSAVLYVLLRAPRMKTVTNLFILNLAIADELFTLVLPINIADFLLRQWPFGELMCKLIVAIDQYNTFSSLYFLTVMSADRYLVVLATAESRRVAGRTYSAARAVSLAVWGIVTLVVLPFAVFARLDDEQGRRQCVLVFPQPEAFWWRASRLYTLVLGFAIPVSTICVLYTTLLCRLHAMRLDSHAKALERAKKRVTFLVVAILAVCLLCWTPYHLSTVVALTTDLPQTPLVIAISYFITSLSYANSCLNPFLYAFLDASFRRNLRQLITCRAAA
TRPML3 agonist: agonists of human TRPML3 channel; AID 1448; hit rate 0.29% among 220,000; Q8TDD5; activation, % at 3 µM; HEK293 TRPML3-YFP, Fluo-8 calcium fluorescence; 100% = the carbachol control signal;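 active means activation above its plate's cutoff, the mean activation of the plate's test wells plus 3 SD, cut at about 12% in these data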;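 further: 0% = DMSO only wells and 100% = carbachol wells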
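Test system: TRPML3-YFP stable HEK293 cells. Doses: single point at 3 µM. Incubation: dye loading 1 h 37 °C then 30 min ambient, 125 s read. Signal: Fluo-8 calcium dye fluorescence, ex 470-495, em 515-575 nm. Measure: percent activation from peak-to-basal fluorescence ratio, scaled between DMSO and carbachol.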
CRFBP-R2 block: blocks CRF-induced signaling of the CRF-BP/CRF-R2 complex | inhibition, % at 11.8 µM | hit rate 0.59% among 350,000 | AID 588475 | HEK293 CRF-R2/CRF-BP, CRF-induced calcium fluorescence;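 active means inhibition of the ligand-induced calcium signal above about 50% at the single tested concentration, limit read from the data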
zfTRPN1 agonist: zebrafish TRPN1 (NompC) channel agonism; HEK293 zebrafish TRPN1-YFP, Fluo-8 calcium fluorescence; 100% = response to 87 µM carbachol; activation, % at 3 µM; hit rate 0.18% among 220,000; AID 1424;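 active means activation above its plate's cutoff, the mean activation of test wells on that plate plus 3 SD, cut at about 19% in these data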;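 further: 0% = DMSO alone and 100% = 87 µM carbachol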
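System: zebrafish TRPN1-YFP in HEK293 cells / Dosing: 3 µM single point / Timing: dye loading 1 h at 37 °C, then 30 min room temperature / Signal: Fluo-8 calcium fluorescence, excitation 470-495 nm, emission 515-575 nm / Read-out basis: percent activation from peak over basal fluorescence ratio, control-normalized / Control set: high carbachol 87 µM, low DMSO alone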
CRFBP-R2 agonist: CRF-BP/CRF-R2 complex agonism; activation, % at 13.2 µM; hit rate 0.46% among 350,000; AID 588473; HEK293 CRF-R2/CRF-BP, calcium dye fluorescence (FLIPR); percent of saturating CRF peptide response;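 active means activation of at least 50%, plus an integration ratio under a set limit after plate pattern correction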;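 further: plate controls were neutral control wells without compound for no effect and CRF at EC100 for full effect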
* = called active by the depositor; · = no result given. A selection: hits, their analogues and other compounds. The true share with any hit is near 2%.

SMILES	GPR7 antagonist	TRPML3 agonist	CRFBP-R2 block	zfTRPN1 agonist	CRFBP-R2 agonist
O=C(NNC(=S)NC(=O)c1cccc([N+](=O)[O-])c1)c1ccc(O)cc1	5	·	0	·	0
COc1ccc([C@H]2C[C@H](n3cc(-c4ccc(F)cc4)nn3)[C@@H](O)CN2CC2CCCCC2)cc1	·	·	1	·	1
COc1ccc(CS(=O)(=O)/C(Cl)=C(/Cl)C(=O)Nc2ccc(OC)nc2)cc1	39*	1	-9	-1	9
COC(CNC(=O)c1ccc2c3c(onc13)-c1ccccc1C2=O)OC	-14	18*	-8	27*	41
COc1cc(CNc2ccccc2SC)cc(OC)c1OC	5	0	73*	0	-7
CCOc1ccc(C(CCc2ccccc2)NC(=O)c2ccccc2OC)cc1OCC (configuration not stated)	2	1	76*	1	4
Nc1ccc2c(Cl)cc(Cl)cc2c1	·	·	-19	·	7
NC(=S)N/N=C/c1ccc(-n2nncc2-c2ccc(Cl)cc2)cc1	6	·	-13	·	2
CCOC(=O)C1(C(=O)OCC)CCN(S(=O)(=O)c2ccccc2)CC1	·	·	69*	·	-2
Cc1ccc(-c2ccc(/C=N/NC(N)=S)o2)cc1	-7	-2	-15	-3	0
CC1CCCCC1NC(=O)c1ccc(S(=O)(=O)N2CCCC2)cc1 (configuration not stated)	2	1	-7	1	-2
Cc1ccc(N2CC(C(=O)NC3CCC(C)CC3)CC2=O)cc1 (configuration not stated)	-15	·	67*	·	1
C#CCOCCOCCOCCNc1nc(N2CCN(C(=O)CCCCCCCCCCNC(=O)[C@@H](CCC(=O)O)n3cc(CCCCCN)nn3)CC2)nc(N2CCN(C(=O)CCCCCCCCCCNC(=O)[C@H](CCCCN)n3cc(C[C@@H](C)CC)nn3)CC2)n1	·	·	-189	·	149*
CC(=O)Nc1ccc(SC[C@H](C)CN2CC[C@H](C(C)(C)C)CCC2=O)cc1	·	·	-4	·	-2
S=c1sc2c(Cl)ncnc2n1-c1ccccc1	75*	1	30	2	0
COc1ccc(Cl)cc1NC(=O)CSc1cccc[n+]1[O-]	·	·	7	·	3
COc1ccc(NC(=S)NC(=O)Cc2ccccc2)c(OC)c1	-4	·	-4	·	1
CC(C)(C)N1CC2([N+](=O)[O-])CN(C(C)(C)C)CC([N+](=O)[O-])(C1)C2	-4	1	-122	0	167*
Cc1ncc(S(=O)(=O)c2ccccc2)c(-c2ccccc2Cl)n1	7	1	36	0	-1
Cc1csc(SCC(=O)NC2CCCC2)n1	·	·	4	·	3
O=C(Nc1ccc(C(=O)O)cc1)Nc1ccc([N+](=O)[O-])cc1	-13	·	4	·	0
CC(C)(C)c1cc(C(=O)NNC(=O)Nc2cccc(Cl)c2)n(Cc2ccccc2)n1	-14	-1	51*	-3	1
Cc1ccc(S(=O)(=O)n2nc(OC(=O)c3ccco3)cc2N)cc1	-3	1	60*	-1	8
O=c1[nH]c(SCc2n[nH]c(=S)n2-c2ccccc2)nc2sc3c(c12)CCC3	-3	0	93*	-1	-1
CC1C(=O)N2CCCc3cc(NC(=O)COc4ccccc4)cc1c32 (configuration not stated)	·	·	-20	·	0
SMILES	GPR7 antagonist	TRPML3 agonist	CRFBP-R2 block	zfTRPN1 agonist	CRFBP-R2 agonist
CC1C(=O)C(C)C(c2cccs2)NC1c1cccs1 (configuration not stated)	6	-1	57*	-1	-2
CCCCN1C(=O)/C(=C/C=C2\N(C)c3ccccc3C2(C)C)SC1=S	14	2	·	3	·
COc1ccc(S(=O)(=O)N2CCN(CC(=O)Nc3ccc(F)c(F)c3)CC2)cc1	30*	1	6	0	0
CCCCn1c(N)c(N(C(=O)CSc2nnnn2-c2ccccc2)C2CCCC2)c(=O)[nH]c1=O	·	·	4	·	-1
CCCNc1c(NS(=O)(=O)c2ccc(C)cc2C)c(=O)oc2ccccc12	-9	·	8	·	-3
CCN(CC)c1ccc(/C=C2\CCC(/C=N/NC(=O)c3ccc(=O)n(C)c3)=C2N2CCOCC2)cc1	-7	2	-146	5	96*
COc1ccccc1NC(=O)c1sc2nc(Cc3ccccc3)cc(C(F)(F)F)c2c1N	0	1	-66	-1	58*
COc1ccccc1NS(=O)(=O)c1ccc(C(=O)N2CCCC(C(F)(F)F)C2)cc1 (configuration not stated)	·	·	-27	·	11
C#CCSc1nc(C)cc(C(=O)OCC)c1C#N	-11	-1	82*	-3	-6
CC(=O)c1cc2c(=O)c3cc(C)ccc3oc2nc1C	-10	1	8	1	0
Cc1ccc(N2C(=O)c3cccc4c(N5CCN(C)CC5)ccc(c34)C2=O)c2cccnc12	8	5	-73	4	89*
CCOC(=O)c1cn(Cc2ccccc2)c(C(=O)OC(C)(C)C)c1O	·	·	-1	·	62*
COc1ccc(S(=O)(=O)N2CCCCCC2)cc1C(=O)N(C)Cc1ccc(Cl)cc1Cl	·	·	-103	·	104*
COc1ccc(OC)c(-c2csc(NC(=O)Cn3[nH]c(=O)c4ccccc4c3=O)n2)c1	17*	-1	-2	-2	8
CCC(=O)c1cn([C@H](CCC(OC)OC)CC(=O)OC(C)(C)C)cc1CC	·	·	-8	·	0
CCCN1C(=O)/C(=C\C=C2/C=CN(CC)c3ccccc32)SC1=S	21*	0	26	-1	0
CC(C)[C@H](NC(=O)[C@@H]1Cc2ccccc2CN1)C(=O)NC1CCCCC1	-8	·	-1	·	-2
COc1ccc(CNCCC(c2ccccc2)c2ccc(OC(C)C)cc2)cc1OC (configuration not stated)	26	·	-13	·	8
C#Cc1ccc(CN2CCCC(C(=O)Nc3ccccc3Oc3cccnc3)C2)cc1 (configuration not stated)	-5	·	9	·	1
Cc1ccc(C(=O)OCn2nnc3ccccc3c2=O)cc1[N+](=O)[O-]	11	2	79*	0	-3
Cc1ccc(-c2n[nH]c(=S)n2/N=C/c2cccn2C)cc1	-5	-2	52*	-2	-5
CC(C)(C)N(Cc1ccccc1)C(=O)COC(=O)c1ccc(S(=O)(=O)N2CCOCC2)cc1	·	·	6	·	-1
CN1CCN2c3ncccc3Cc3ccccc3C2C1 (configuration not stated)	·	·	-21	·	-1
O=C(Nc1ccccc1Cl)c1ccccc1CC(O)(c1ccccc1)c1ccccc1	·	·	1	·	3
CCOC(=O)Cc1csc(NC(=O)CSc2nnc(-c3ccc(NS(=O)(=O)CC)cc3)o2)n1	3	1	-7	0	-1
O=C(NNC(=S)NC(=O)c1sc2ccccc2c1Cl)c1ccc(Cl)cc1	16	0	-222	-1	210*
